Measured values published in ChEMBL document CHEMBL1806494, “Synthesis and biological evaluation of potential 5-HT(7) receptor PET radiotracers” (Eur J Med Chem, 2011).
pKi: −log10 of the molar value. Active and inactive are the calls of the source. No cut-off for these calls is given here.

Assays:
[1] = molecular target: T1, 5-hydroxytryptamine receptor 1A (Homo sapiens) (UniProt P08908); test: Binding affinity to recombinant human 5HT1A receptor expressed in CHO cells by competitive binding assay; assay type: cell-based
T1 sequence (whole entry): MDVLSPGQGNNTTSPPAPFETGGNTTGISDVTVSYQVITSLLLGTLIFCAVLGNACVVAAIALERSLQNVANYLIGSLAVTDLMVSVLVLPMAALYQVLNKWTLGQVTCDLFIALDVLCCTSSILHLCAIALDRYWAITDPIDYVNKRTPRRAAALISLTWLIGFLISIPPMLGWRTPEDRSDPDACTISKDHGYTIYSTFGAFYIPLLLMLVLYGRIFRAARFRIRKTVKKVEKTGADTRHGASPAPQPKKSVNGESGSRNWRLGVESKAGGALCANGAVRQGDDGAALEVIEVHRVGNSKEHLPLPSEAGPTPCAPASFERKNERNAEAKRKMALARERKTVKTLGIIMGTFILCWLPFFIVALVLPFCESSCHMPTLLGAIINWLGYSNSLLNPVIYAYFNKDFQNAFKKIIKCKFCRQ
Procedure, shortened: (§1)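 Cell-based functional assay on human recombinant receptors expressed in CHO cells. Test compound inhibition of the control specific agonist response was measured over a concentration range. Concentration-response curves were built from mean replicate values and fitted with the Hill equation by non-linear regression to give IC50, reported as KB.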

[2] = molecular target: T2, 5-hydroxytryptamine receptor 7 (Homo sapiens, UniProt P34969); test: Binding affinity to recombinant human 5HT7 receptor expressed in CHO cells by competitive binding assay; assay type: cell-based; procedure, shortened: as §1
T2 sequence (P34969 whole entry): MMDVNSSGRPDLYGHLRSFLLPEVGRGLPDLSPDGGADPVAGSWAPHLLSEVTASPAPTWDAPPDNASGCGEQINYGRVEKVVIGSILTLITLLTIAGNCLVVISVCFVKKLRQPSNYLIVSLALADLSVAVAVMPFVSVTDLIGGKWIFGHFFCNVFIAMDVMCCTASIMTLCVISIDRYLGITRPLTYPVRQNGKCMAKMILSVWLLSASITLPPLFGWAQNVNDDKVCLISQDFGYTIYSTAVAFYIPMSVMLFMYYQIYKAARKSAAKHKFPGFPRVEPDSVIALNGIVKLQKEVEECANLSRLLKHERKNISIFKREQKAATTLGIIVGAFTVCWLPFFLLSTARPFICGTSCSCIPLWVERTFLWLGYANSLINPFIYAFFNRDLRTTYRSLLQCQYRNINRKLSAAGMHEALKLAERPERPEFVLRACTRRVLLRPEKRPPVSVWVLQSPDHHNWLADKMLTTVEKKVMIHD

[3] = molecular target: 5-hydroxytryptamine receptor 6 (Homo sapiens) (UniProt P50406); test: Binding affinity to recombinant human 5HT6 receptor expressed in CHO cells by competitive binding assay; assay type: cell-based; procedure, shortened: as §1
Chain of 5-hydroxytryptamine receptor 6 (Homo sapiens) (P50406 whole entry): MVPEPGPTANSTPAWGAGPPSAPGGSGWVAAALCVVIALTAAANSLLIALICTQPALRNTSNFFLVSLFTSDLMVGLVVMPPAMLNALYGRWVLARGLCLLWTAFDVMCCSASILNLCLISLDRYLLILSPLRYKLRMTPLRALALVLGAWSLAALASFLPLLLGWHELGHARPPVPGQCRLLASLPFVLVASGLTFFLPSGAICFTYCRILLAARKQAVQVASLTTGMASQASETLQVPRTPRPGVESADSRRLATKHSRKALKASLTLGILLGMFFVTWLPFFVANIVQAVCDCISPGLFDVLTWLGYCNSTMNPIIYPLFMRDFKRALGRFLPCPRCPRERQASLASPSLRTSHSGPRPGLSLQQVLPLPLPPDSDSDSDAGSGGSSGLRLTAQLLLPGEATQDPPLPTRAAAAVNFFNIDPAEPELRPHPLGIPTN

[4] = molecular target: 5-hydroxytryptamine receptor 7 (Rattus norvegicus) (UniProt P32305); test: Binding affinity to 5HT7 receptor in Sprague-Dawley rat hippocampus at 1 uCi/ml after 20 mins by semi-quantitative autoradiography in presence of 10 to 100 nM of 5HT7 receptor antagonist SB269970; assay type: tissue-based; settings: tested as the 18F-labelled form
Chain of 5-hydroxytryptamine receptor 7 (Rattus norvegicus) (P32305 whole entry): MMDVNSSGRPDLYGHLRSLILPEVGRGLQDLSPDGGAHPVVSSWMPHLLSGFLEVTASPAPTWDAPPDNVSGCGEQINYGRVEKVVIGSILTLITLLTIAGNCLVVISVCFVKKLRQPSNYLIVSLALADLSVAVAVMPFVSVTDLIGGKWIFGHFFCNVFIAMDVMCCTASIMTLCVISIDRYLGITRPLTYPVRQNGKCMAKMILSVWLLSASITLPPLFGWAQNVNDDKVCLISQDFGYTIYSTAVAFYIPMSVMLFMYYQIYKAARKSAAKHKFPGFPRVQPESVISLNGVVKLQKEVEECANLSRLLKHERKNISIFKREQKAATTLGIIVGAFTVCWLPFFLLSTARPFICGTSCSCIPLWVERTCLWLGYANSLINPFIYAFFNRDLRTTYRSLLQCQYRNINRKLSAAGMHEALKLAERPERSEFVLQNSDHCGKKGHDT
Procedure, shortened: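 Coronal rat brain sections (30 µm, cut through hippocampus and cerebellum, stored at -80 °C) brought to ambient temperature, incubated 20 min in Tris phosphate-buffered saline (138 mM NaCl, 2.7 mM KCl, pH 7.6) with 37 kBq/ml [18F]radiotracer, alone or with SB269970 (10 nM, 100 nM or 1 µM). Rinsed 90 s in cold buffer (4 °C), then 90 s in cold water, dried, and exposed to a phosphor imaging plate for 60 min. Hippocampal binding read semi-quantitatively, in triplicate.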

[5] = molecular target: T2, 5-hydroxytryptamine receptor 7; test: Binding affinity to 5HT7 receptor

| Kb [1] | Kb [2] | Kb [3] | Activity [4] | pKi [5] | Structure (SMILES) |
| --- | --- | --- | --- | --- | --- |
| > 10 µM | 0.0084 µM | > 10 µM | inactive | – | CC1CCN(CC[C@H]2CCCN2S(=O)(=O)c2ccccc2F)CC1 |
| > 10 µM | 0.014 µM | > 10 µM | inactive | – | CC1CCN(CC[C@H]2CCCN2S(=O)(=O)c2ccc(F)cc2)CC1 |

More lines, now with the values behind:

| Structure (SMILES) | Kb [1] | Kb [2] | Kb [3] | Activity [4] | pKi [5] |
| --- | --- | --- | --- | --- | --- |
| COc1ccccc1N1CCN(CC[C@H]2CCCN2S(=O)(=O)c2ccc(F)cc2)CC1 | > 10 µM | 0.0048 µM | > 10 µM | Active | – |
| COc1ccccc1N1CCN(CC[C@H]2CCCN2S(=O)(=O)c2ccccc2F)CC1 | > 10 µM | 0.0016 µM | > 10 µM | Active | – |
| [11CH3]N1C(=O)C2(CCCCN3CCc4sccc4C3)CCCc3cccc1c32 (configuration not stated) | – | – | – | – | 8.01 |
